The source made the active and inactive calls. No cut-off for these calls is given here.
How the values were obtained:
[1] = test system: Mus musculus; assay: Anti-atherosclerotic activity in apoE knockout mouse fed with western-type diet assessed as reduction in liver SMS activity at 12.5 mg/kg/day, ig for 7 weeks relative to control; format: functional; design: scale not given: the % may be the effect or the level left
Method in brief: (§1)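 ApoE KO mice on Western-type diet, dosed by gavage at 12.5 or 40 mg/kg/day for 7 weeks, n = 10. Liver homogenized at 200 mg/ml in 50 mM Tris-HCl pH 7.4, 1 mM EDTA, 250 mM sucrose. C6-NBD-ceramide and DMPC added, incubated at 37 °C, quenched with ethanol. Product read by TLC or HPLC, relative to vehicle.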

[2] = AUC (0 to 8 hrs) in C57BL/6J mouse at 100 mg/kg/day, ig by HPLC-MS/MS analysis; format: ADME, organism-based; design: dose 100 mg/kg/day, time < 8 hr, route intragastric; details: in vivo, po
Method in brief: (§2)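 Male C57BL/6J mice, six to eight weeks old, about 20 g, fasted 12 h with free water. Given a single intragastric dose of 25, 50 or 100 mg/kg in 10% DMSO/30% PEG-100/0.9% NaCl. Blood taken retro-orbitally at 5 min to 8 h. Plasma protein-precipitated with methanol plus internal standard, then HPLC-MS/MS on a C18 column. Noncompartmental analysis, n = 6.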

[3] = Apparent oral clearance in C57BL/6J mouse at 100 mg/kg/day, ig by HPLC-MS/MS analysis; format: ADME, organism-based; details: in vivo; method in brief: as §2
[4] = test system: Mus musculus; assay: Anti-atherosclerotic activity in apoE knockout mouse fed with western-type diet assessed as reduction in lesions in whole aorta at 12.5 to 40 mg/kg/day, ig for 7 weeks by oil-red O staining-based assay relative to control; format: functional, organism-based
Method in brief: (§3)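 ApoE KO mice fed Western-type diet, then given 12.5 or 40 mg/kg/day by gavage in 30% PEG-400/10% DMSO/0.9% NaCl for 7 weeks. Aortic root: H&E-stained 4 µm sections, mean lesion area from 6 sections per animal. Whole aorta: en face Oil Red O staining, percentage of area stained. Compared with vehicle, n = 10.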

[5] = target: T1, Phosphatidylcholine:ceramide cholinephosphotransferase 2 (Homo sapiens) (UniProt Q8NHU3); assay: Inhibition of SMS2 in human HuH7 cells assessed as down regulation of apoB secretion incubated for 17 hrs followed by further incubation for 2 hrs in presence of [35S]-methionine; format: cell-based
T1 sequence (whole entry): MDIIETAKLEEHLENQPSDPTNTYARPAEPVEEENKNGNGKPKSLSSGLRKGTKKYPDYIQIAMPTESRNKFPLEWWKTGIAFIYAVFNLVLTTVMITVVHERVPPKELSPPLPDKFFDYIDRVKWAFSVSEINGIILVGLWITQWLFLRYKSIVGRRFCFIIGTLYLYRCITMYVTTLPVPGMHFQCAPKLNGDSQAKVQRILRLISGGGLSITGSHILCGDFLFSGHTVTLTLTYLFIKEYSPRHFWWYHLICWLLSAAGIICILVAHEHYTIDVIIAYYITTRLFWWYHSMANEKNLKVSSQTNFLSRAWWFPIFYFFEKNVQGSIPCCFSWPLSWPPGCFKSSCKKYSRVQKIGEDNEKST
Method in brief: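 Huh7 human hepatoma cells treated with inhibitor 17 h, then pulse-labeled with [³⁵S]-methionine for 2 h with vehicle or compound; secreted [³⁵S]-apoB in medium detected and quantified.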

[6] = Apparent oral clearance in C57BL/6J mouse at 25 mg/kg/day, ig by HPLC-MS/MS analysis; format: ADME, organism-based; details: in vivo; method in brief: as §2
[7] = test system: Mus musculus; assay: Anti-atherosclerotic activity in apoE knockout mouse fed with western-type diet assessed as reduction in liver SMS activity at 40 mg/kg/day, ig for 7 weeks relative to control; format: functional; design: scale not given: the % may be the effect or the level left; method in brief: as §1
[8] = test system: Mus musculus; assay: Anti-atherosclerotic activity in apoE knockout mouse fed with western-type diet assessed as reduction in CD11b+/CD11c+ dendritic cells at 12.5 mg/kg/day, ig for 7 weeks by flow cytometric analysis; format: functional, organism-based
Method in brief: (§4)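 ApoE KO mice started at 8 weeks old on Western-type diet for 6 weeks. Then dosed by gavage daily with vehicle, 12.5 or 40 mg/kg for 7 weeks with the diet continued, 10 mice per group. Blood single-cell suspensions stained with antibodies in PBS and analysed by flow cytometry. Mean ± SD, n = 5.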

[9] = test system: Mus musculus; assay: Anti-atherosclerotic activity in apoE knockout mouse fed with western-type diet assessed as reduction in CD11b+/Ly6C++/Ly6G+ dendritic cells at 12.5 mg/kg/day, ig for 7 weeks by flow cytometric analysis relative to control; format: functional; design: scale not given: the % may be the effect or the level left; method in brief: as §4
[10] = test system: BMDM; assay: Induction of cytosolic IkappaBalpha […] in LPS-stimulated C57BL/6J mouse bone marrow derived macrophages preincubated for 17 hrs followed by LPS-stimulation and measured after 6 hrs by Western blot analysis; format: functional, cell-based
Method in brief: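 Bone marrow-derived macrophages from femurs of 8-week-old male C57BL/6J mice, preincubated with a range of concentrations for 17 h, then stimulated with 1 µg/ml LPS. Cells lysed in RIPA buffer with protease inhibitors. Western blot probed for IκBα with β-actin as loading control, ECL detection. Mean ± SD, n = 7.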

[11] = Apparent volume of distribution during terminal phase in C57BL/6J mouse at 50 mg/kg/day, ig by HPLC-MS/MS analysis; format: ADME, organism-based; details: in vivo, po, read-out: Vz/F; method in brief: as §2
[12] = test system: Mus musculus; assay: Anti-atherosclerotic activity in apoE knockout mouse fed with western-type diet assessed as reduction in lesions in proximal aorta at 12.5 mg/kg/day, ig for 7 weeks by hematoxylin and eosin staining-based assay relative to control; format: functional; design: scale not given: the % may be the effect or the level left; method in brief: as §3

For CCc1ccccc1COc1ccccc1C(=O)Nc1cccnc1, the Activity [1] was 35%, the AUC at 8 h [2] was 13200 ng·h/mL and the CL/F [3] was 143 mL/min. The Activity [4] was “Dose-dependent effect”, the inhibition [5] was “Dose-dependent effect” and the CL/F [6] was 188 mL/min. For the same compound, the Activity [7] was 39%, the Activity [8] was “inactive” and the Activity [9] was 16%. The Activity [10] was “Dose-dependent effect”, the Vd/F [11] was 26.5 L and the Activity [12] was 38%.

Source: ChEMBL document CHEMBL4411297, “Discovery, synthesis and anti-atherosclerotic activities of a novel selective sphingomyelin synthase 2 inhibitor” (Eur J Med Chem, 2019)
